Source: ChEMBL document CHEMBL1154674, “Synthesis and evaluation of three 18F-labeled aminophenylbenzothiazoles as amyloid imaging agents” (J Med Chem, 2009)

What was measured:
Type in all cases: ADME, organism-based, Macaca mulatta
[1] = Drug level in normal rhesus monkey thalamus assessed as standard uptake value at 109.4 MBq, iv after 3.5 mins by microPET; conditions: in vivo
[2] = Drug level in normal rhesus monkey cerebellum assessed as standard uptake value at 109.4 MBq, iv after 75 mins by microPET; conditions: in vivo, 1.25 h
Method in brief: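 One normal rhesus monkey received each tracer via the vena saphena, with 1 day between injections. Dynamic μPET ran 180 min for 18F tracers (5×60 s, 5×120 s, 9×300 s, 12×600 s) and 90 min for the 11C tracer (5×60 s, 5×120 s, 9×300 s, 3×600 s). Filtered back-projection reconstruction (RAMP filter) was used. Time-activity curves were drawn to give regional SUV.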

[3] = Drug level in normal rhesus monkey thalamus assessed as standard uptake value at 109.4 MBq, iv after 47.5 mins by microPET; conditions: in vivo
[4] = Drug level in normal rhesus monkey white matter assessed as standard uptake value at 109.4 MBq, iv after 1.5 mins by microPET; conditions: in vivo, 0.025 h
[5] = Drug level in normal rhesus monkey pons assessed as standard uptake value at 109.4 MBq, iv after 0.375 mins by microPET; conditions: in vivo, 22 s
[6] = Drug level in normal rhesus monkey frontal cortex assessed as standard uptake value at 109.4 MBq, iv after 0.625 mins by microPET; conditions: in vivo, 38 s
[7] = Drug level in normal rhesus monkey pons assessed as standard uptake value at 109.4 MBq, iv after 87 mins by microPET; conditions: in vivo, 1.45 h
[8] = Drug level in normal rhesus monkey parietal cortex assessed as standard uptake value at 109.4 MBq, iv after 27.5 mins by microPET; conditions: in vivo
[9] = Drug level in normal rhesus monkey frontal cortex assessed as standard uptake value at 109.4 MBq, iv after 63 mins by microPET; conditions: in vivo, 1.05 h
[10] = Drug level in normal rhesus monkey white matter assessed as standard uptake value at 81.2 MBq, iv after 3.5 mins by microPET; conditions: in vivo
[11] = Drug level in normal rhesus monkey cerebellum assessed as standard uptake value at 81.2 MBq, iv after 135 mins by microPET; conditions: in vivo, 2.25 h
Method in brief: (§1)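 One normal rhesus monkey, each tracer given iv via the vena saphena (81.2, 96.3 or 109.4 MBq), with 1 day between tracer injections. Dynamic brain μPET over 180 min used frames of 5 × 60 s, 5 × 120 s, 9 × 300 s and 12 × 600 s. Images were reconstructed by filtered back projection with a RAMP filter. Regional time-activity curves were expressed as SUV.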

[12] = Drug level in normal rhesus monkey frontal cortex assessed as standard uptake value at 81.2 MBq, iv after 12 mins by microPET; conditions: in vivo, 0.2 h
Method in brief: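 Single normal rhesus monkey; each tracer given iv via the vena saphena, with 1 day between tracer injections. Dynamic μPET ran 180 min (5×60 s, 5×120 s, 9×300 s, 12×600 s). Images were reconstructed by filtered back projection with a RAMP filter. Regional time-activity curves were expressed as SUV.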

[13] = Drug level in normal rhesus monkey thalamus assessed as standard uptake value at 81.2 MBq, iv after 12 mins by microPET; conditions: in vivo, 0.2 h
[14] = Drug level in normal rhesus monkey white matter assessed as standard uptake value at 81.2 MBq, iv after 175 mins by microPET; conditions: in vivo
[15] = Drug level in normal rhesus monkey white matter assessed as standard uptake value at 81.2 MBq, iv after 145 mins by microPET; conditions: in vivo
[16] = Drug level in normal rhesus monkey white matter assessed as standard uptake value at 81.2 MBq, iv after 47.5 mins by microPET; conditions: in vivo
[17] = Drug level in normal rhesus monkey white matter assessed as standard uptake value at 81.2 MBq, iv after 10 mins by microPET; conditions: in vivo
[18] = Drug level in normal rhesus monkey frontal cortex assessed as standard uptake value at 81.2 MBq, iv after 27.5 mins by microPET; conditions: in vivo
[19] = Drug level in normal rhesus monkey white matter assessed as standard uptake value at 81.2 MBq, iv after 32.5 mins by microPET; conditions: in vivo
[20] = Drug level in normal rhesus monkey cerebellum assessed as standard uptake value at 152.9 MBq, iv after 75 mins by microPET; conditions: in vivo, 1.25 h
Method in brief: (§2)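 Single normal rhesus monkey; tracer given iv via the vena saphena, 1 day apart from the other tracer injections. Dynamic μPET ran 90 min (5×60 s, 5×120 s, 9×300 s, 3×600 s). Images were reconstructed by filtered back projection with a RAMP filter. Regional time-activity curves were expressed as SUV.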

[21] = Drug level in normal rhesus monkey pons assessed as standard uptake value at 152.9 MBq, iv after 27.5 mins by microPET; conditions: in vivo
[22] = Drug level in normal rhesus monkey cerebellum assessed as standard uptake value at 152.9 MBq, iv after 32.5 mins by microPET; conditions: in vivo; method in brief: as §2
[23] = Drug level in normal rhesus monkey white matter assessed as standard uptake value at 152.9 MBq, iv after 1.5 mins by microPET; conditions: in vivo, 0.025 h
[24] = Drug level in normal rhesus monkey pons assessed as standard uptake value at 152.9 MBq, iv after 14 mins by microPET; conditions: in vivo
[25] = Drug level in normal rhesus monkey white matter assessed as standard uptake value at 152.9 MBq, iv after 17.5 mins by microPET; conditions: in vivo
[26] = Drug level in normal rhesus monkey white matter assessed as standard uptake value at 152.9 MBq, iv after 75 mins by microPET; conditions: in vivo, 1.25 h
[27] = Drug level in normal rhesus monkey parietal cortex assessed as standard uptake value at 152.9 MBq, iv after 47.5 mins by microPET; conditions: in vivo
[28] = Drug level in normal rhesus monkey white matter assessed as standard uptake value at 96.3 MBq, iv after 165 mins by microPET; conditions: in vivo, 2.75 h
[29] = Drug level in normal rhesus monkey cerebellum assessed as standard uptake value at 96.3 MBq, iv after 47.5 mins by microPET; conditions: in vivo; method in brief: as §1
[30] = Drug level in normal rhesus monkey thalamus assessed as standard uptake value at 96.3 MBq, iv after 0.5 mins by microPET; conditions: in vivo
[31] = Drug level in normal rhesus monkey thalamus assessed as standard uptake value at 96.3 MBq, iv after 17.5 mins by microPET; conditions: in vivo
[32] = Drug level in normal rhesus monkey thalamus assessed as standard uptake value at 96.3 MBq, iv after 165 mins by microPET; conditions: in vivo, 2.75 h
[33] = Drug level in normal rhesus monkey cerebellum assessed as standard uptake value at 96.3 MBq, iv after 125 mins by microPET; conditions: in vivo; method in brief: as §1
[34] = Drug level in normal rhesus monkey parietal cortex assessed as standard uptake value at 96.3 MBq, iv after 27.5 mins by microPET; conditions: in vivo
[35] = Drug level in normal rhesus monkey frontal cortex assessed as standard uptake value at 96.3 MBq, iv after 65 mins by microPET; conditions: in vivo
[36] = Drug level in normal rhesus monkey frontal cortex assessed as standard uptake value at 96.3 MBq, iv after 57.5 mins by microPET; conditions: in vivo

Compound Nc1ccc2nc(-c3ccc([18F])cc3)sc2c1 has an SUV [1] of 4.66, an SUV [2] of 2.92 and an SUV [3] of 5.56. For the same compound, the SUV [4] was 1.98, the SUV [5] was 0.4 and the SUV [6] was 1.15. For the same compound, the SUV [7] was 4.84, the SUV [8] was 4.84 and the SUV [9] was 4.56.
Compound CNc1ccc2nc(-c3ccc([18F])cc3)sc2c1 has an SUV [10] of 3.019, an SUV [11] of 1.594 and an SUV [12] of 5.988. The SUV [13] was 4.684, the SUV [14] was 4.226 and the SUV [15] was 3.888. It also gave an SUV [16] of 3.674, an SUV [17] of 3.524 and an SUV [18] of 5.784. The SUV [19] was 3.799.
[11CH3]Nc1ccc(-c2nc3ccc(O)cc3s2)cc1 [PITTSBURGH COMPOUND B] showed an SUV [20] of 0.665, an SUV [21] of 1.583 and an SUV [22] of 1.143. The SUV [23] was 0.292, the SUV [24] was 2.04 and the SUV [25] was 1.328. For the same compound, the SUV [26] was 0.828 and the SUV [27] was 0.862.
CN(C)c1ccc2nc(-c3ccc([18F])cc3)sc2c1 showed an SUV [28] of 1.55, an SUV [29] of 1.23 and an SUV [30] of 0.63. It also gave an SUV [31] of 2.3, an SUV [32] of 1.86 and an SUV [33] of 0.9. It also gave an SUV [34] of 1.99, an SUV [35] of 1.79 and an SUV [36] of 2.01.
